HEK293 NFkB inh – inhibitors of the PMA/ionomycin-induced NF-kB reporter in HEK293 cells; HEK-293 NF-kB luciferase reporter, luminescence; inhibition, % at 3 µM; 62,000 compounds, 0.21% hits;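 active means inhibition above the mean of all tested compounds plus 3 SD, cut at about 40% in these data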;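 further: 0% = stimulated DMSO wells and 100% = 10 µM reference inhibitor 5653914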
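System – HEK-293 cells with stable firefly luciferase reporter driven by four HIV NF-kB elements · Doses – one dose, 3 µM · Schedule – 1 h compound pre-incubation, 16 h PMA/ionomycin at 37 °C · Technique – luminescence from luciferase substrate reagent · Measure – percent inhibition normalized per plate to DMSO and reference-inhibitor controls · Replicates – tested once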
BAP1 inh – inhibitors of human BAP1 deubiquitinase | Q92560 | recombinant BAP1, Ub-AMC hydrolysis fluorescence kinetic; hits give low values | calls only at 20 µM | 72,000 compounds, 0.48% hits;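 active means activity remaining at or below 50% of control, provided the compound also passes the data quality filters; inactive means the rest, including low values that fail the filters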;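 further: 100% = DMSO wells rate and 0% = substrate alone blank rate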
Target sequence (Q92560 whole entry, looked up): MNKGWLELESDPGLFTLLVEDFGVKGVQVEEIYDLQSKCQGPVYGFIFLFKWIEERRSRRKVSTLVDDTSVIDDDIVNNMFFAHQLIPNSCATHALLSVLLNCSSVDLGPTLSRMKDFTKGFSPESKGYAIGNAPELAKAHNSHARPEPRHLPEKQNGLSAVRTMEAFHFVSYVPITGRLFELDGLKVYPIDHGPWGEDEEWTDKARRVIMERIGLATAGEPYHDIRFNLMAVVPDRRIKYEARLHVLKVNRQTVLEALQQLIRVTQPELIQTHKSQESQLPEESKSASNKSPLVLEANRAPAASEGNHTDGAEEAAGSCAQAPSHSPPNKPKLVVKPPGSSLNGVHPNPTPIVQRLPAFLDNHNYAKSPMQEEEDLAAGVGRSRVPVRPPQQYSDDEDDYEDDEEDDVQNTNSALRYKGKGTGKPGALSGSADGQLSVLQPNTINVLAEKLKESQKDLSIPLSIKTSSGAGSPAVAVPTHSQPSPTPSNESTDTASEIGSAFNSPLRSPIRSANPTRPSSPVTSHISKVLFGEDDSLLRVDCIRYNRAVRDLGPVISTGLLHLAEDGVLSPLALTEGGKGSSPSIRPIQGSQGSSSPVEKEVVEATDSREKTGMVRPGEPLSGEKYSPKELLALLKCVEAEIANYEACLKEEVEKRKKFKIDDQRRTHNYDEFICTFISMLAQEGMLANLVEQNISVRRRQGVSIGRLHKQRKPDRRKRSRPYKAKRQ
M1 ag – activates the M1 muscarinic receptor. B-score at 10 µM. CHO-M1 cells, Fluo-4 calcium fluorescence, agonist mode; hits give high values. 64,000 compounds, 3% hits;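 active means fluorescence rise, raw or as B-score row- and column-corrected plate score, outside the 99.7% band of its plate's samples, either direction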
D1 allo mod – D1 dopamine receptor (human) allosteric modulation | B-score at 10 µM | HEK293 D1, CRE-luciferase, dopamine EC30 potentiation; actives deviate in either direction | 58,000 compounds, 5.9% hits | P21728 | AID 641;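 active means luminescence count or its row- and column-corrected plate score outside the 99.7% band of the plate's sample wells, on either side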
M1 antag – M1 muscarinic receptor (rat) antagonism; CHO-M1 cells, Fluo-4 calcium, ACh EC80 antagonist mode; hits give low values; 64,000 compounds, 3.4% hits; B-score at 10 µM;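 active means calcium fluorescence response, raw or row-and-column corrected B-score, differing from the plate sample mean either way at a set confidence level, mostly lower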
hDAT+cocaine – modulates human dopamine transporter uptake under cocaine | Q01959 | LLC-PK1 hDAT cells, [14C]-dopamine uptake with cocaine IC80; actives deviate in either direction | B-score at 10 µM | 110,000 compounds, 1.3% hits | AID 449768;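 active means Z score or B-score, a plate-position-corrected score, falls beyond the plate's 99.7% confidence bounds, in either direction; inactive means both scores lie inside the 99.7% bounds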;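 further: scored against the spread of the other compound wells on the same plate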
M1 agonist conf – rat M1 muscarinic agonism, confirmation | fluorescence change (max-min) at 10 µM | CHO-M1 cells, Fluo-4 calcium fluorescence, agonist mode; actives lie on both sides | 1,700 compounds, 19% hits | shares compounds with M1 ag;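 active means fluorescence change differs from the solvent-only DMSO control mean at a set confidence level in both duplicate runs; inconclusive means differs from solvent-only control mean in just one of two runs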;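 further: an EC20 dose of acetylcholine follows compound addition during the same imaging run; raw fluorescence intensity difference in instrument units with no normalization to controls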
M4 agonist ctr – counter-screen for M1 agonists: activity at rat M4 receptor; 1,700 compounds, 9% hits; fluorescence change (max-min) at 10 µM; CHO M4/Gqi5 cells, Fluo-4 calcium fluorescence, agonist mode; actives lie on both sides; shares compounds with M1 ag;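 active means fluorescence change differing from the plate's solvent-only control wells at 99.7% confidence in both duplicates, whether higher or lower; inconclusive means differs from solvent controls in only one of two duplicates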
Starred values were filed as active, the others as inactive; i = inactive; u = inconclusive; x = not tested or not shown; ! = repeats disagree. Rows were chosen to be rich in hits. Some 7.2% of all compounds tested hit in one or more screens of this group.

SMILES	HEK293 NFkB inh	BAP1 inh	M1 ag	D1 allo mod	M1 antag	hDAT+cocaine	M1 agonist conf	M4 agonist ctr
Cc1cccc(CCNC(=O)C2CCN(S(=O)(=O)c3c(C)noc3C)CC2)c1	x	x	x	x	x	-0.14	x	x
O=C(Nc1nnc(CCN2CCCCC2)s1)C1CCCCC1	10	i	2.7*	-0.083	-1.7	0.42	u	-76
CN1CCN(c2nc(-c3ccc(Cl)cc3)nc3ccccc23)CC1	x	i	x	x	x	x	x	x
O=C(Nc1nc(-c2ccccn2)cs1)c1ccccc1Oc1ccccc1	x	i	x	x	x	x	x	x
O=C1c2cccc3cccc(c23)N1Cc1c(O)ccc2ccccc12	x	i	x	x	x	x	x	x
COc1cccc(N2CCN(c3ncnc4c3[nH]c3ccccc34)CC2C)c1 (centres undefined)	x	i	11*	x	-3.4*	-0.84	u	-52
Cc1ccc(NC(=O)c2ccccc2NS(=O)(=O)c2ccc(Cl)cc2)c(C(=O)c2ccccc2)c1	x	i	x	x	x	x	x	x
Cn1c(C(=O)NC2CCCCCC2)cc2c(=O)n(C)c3ccccc3c21	12	i	3.8*	-1.2	-0.95	1.8	u	u
CCO/C(C)=N/n1c2nc3ccccc3nc2c2c(=O)n(C3CCCC3)c(C)nc21	15	i	9.4*	2.3	-0.5	1.1	u	-41
O=C(Nc1ccccc1)N1CCN(c2nc3ccccc3s2)CC1	10	i	4.7*	0.22	1.2	0.052	-5.8	-13
CC1(C)Cc2nc3oc4c(N(CCO)Cc5ccccc5)ncnc4c3cc2CO1	2	i	8.1*	1.6	-0.47	2.6	-12	-20
CCN1CCN(c2nc(C)nc3c2sc(=S)n3C)CC1	4	i	-2.6*	0.44	-0.2	-0.97	-11	-24
O=C(c1oc2ccccc2c1CSCc1ccccc1)N1CCN(c2ncccn2)CC1	5	x	7*	-0.19	-0.74	0.16	-7.6	u
COC(=O)c1ccccc1NC(=O)CSc1nc2c(c(=O)n(C)c(=O)n2C)n1C	16	i	-0.21	0.57	1.2	x	x	x
COc1ccc2oc(=Nc3ccccc3OC)c(C(=O)NC(C)=O)cc2c1	x	i	x	x	x	x	x	x
CCOC(=O)C1CCCN(CCC(=O)Nc2ccc3c(c2)CCC3)C1 (centres undefined)	12	i	16*	-0.17	-3.6*	0.61	150*	-21
COC(=O)c1ccc(/C(O)=C(\C#N)c2nc3ccccc3s2)cc1	-51	i	2.7*	0.016	-2.4*	-0.18	28	-1.3
CC1CCCN(c2nc3nonc3nc2N2CCCC(C)C2)C1 (centres undefined)	x	x	x	x	x	-0.7	x	x
CCCC(=O)c1ccc(N2CCN(C(=O)c3ccccc3Br)CC2)c(F)c1	4	i	3.1*	-2.4	-3.2*	0.78	u	-46
Cc1ccc(OCCN2CCN(C(=O)CCC(=O)Nc3nnc(C(C)C)s3)CC2)cc1	7	i	13*	-0.38	-1.9	2.7	5.1	0.75
O=C(Nc1ncc(S(=O)(=O)c2ccc([N+](=O)[O-])cc2)s1)c1ccc(-c2ccccc2)cc1	x	i	x	x	x	x	x	x
CSc1nc(SCC(=O)NCc2ccco2)c2c3c(sc2n1)CN(C)CC3	5	x	-0.57	-0.0025	-0.72	-0.78	x	x
CN1CCc2c(sc3c2C(=O)NC(c2cccc(OC(=O)c4cccs4)c2)N3)C1 (centres undefined)	2	i	5.7*	-0.9	-0.014	-2.1	39	41
O=C1c2ccccc2-c2onc3ccc(Sc4ccccc4)c1c23	x	i	x	x	x	x	x	x
CCn1c(SCC(=O)c2cc(C)n(CC3CCCO3)c2C)nc2ccccc21 (centres undefined)	9	i	5.3*	-0.36	0.033	-1.2	u	-44
SMILES	HEK293 NFkB inh	BAP1 inh	M1 ag	D1 allo mod	M1 antag	hDAT+cocaine	M1 agonist conf	M4 agonist ctr
O=C(CN1C(=O)CSc2ccccc21)NC1CCCC1	0	i	0.59	0.25	-0.032	x	x	x
COc1ccc(NC(=O)COc2ccccc2C#N)c(S(=O)(=O)N2CCCCC2)c1	15	i	4.4*	-0.34	-1.6	0.042	-16	-26
Cc1cccc(NC(=O)c2ccc(Cl)cc2)n1	x	i	x	x	x	x	x	x
CCc1cc2c(=O)c(-c3ccc(OC(C)C)cc3)coc2cc1OC(C)=O	x	i	x	x	x	x	x	x
CN(C)S(=O)(=O)N(CC(=O)N(Cc1ccccc1)Cc1ccccc1)c1ccccc1	x	x	x	x	x	-0.37	x	x
CC1CN(S(=O)(=O)c2ccc(NC(=O)c3ccco3)cc2)CC(C)O1 (centres undefined)	17	i	12*	x	-0.0071	0.26	-12	-32
CCc1ccc(S(=O)(=O)NCc2cn3ccsc3n2)s1	17	i	3.3*	0.86	0.55	-1.1	-0.7	-45
COc1cc(C2CC(=O)c3c([nH]c(C(=O)OCCOC(C)C)c3C)C2)cc(OC)c1OC (centres undefined)	33	i	3.2*	-5.8	0.22	0.05	-33*	-20
COc1cccc(C(=O)Nc2c3c(nn2-c2ccc(Oc4ccccc4)cc2)CSC3)c1OC	x	i	x	x	x	x	x	x
Cc1ccc(Cl)cc1N1CCN(C(=O)C2CCN(S(=O)(=O)c3c(C)nn(C)c3C)CC2)CC1	1	i	8*	-1.3	-2.6*	-0.41	u	-59
CCC(=O)N1CCN(c2ccccc2NC(=O)c2cccc(C)c2)CC1	10	i	9.8*	-0.23	-0.57	1.2	-15	u
Cc1nn(C)c(C)c1CN(C)C(=O)c1cnn2c1NC(c1ccccc1)CC2C(F)(F)F (centres undefined)	15	i	-3.3*	-0.26	-0.62	0.18	-26*	u
Clc1ccc(CCNc2ncnc3nc[nH]c23)cc1	16	i	15*	-5.3*	-2.6*	-0.46	u	u
O=c1c(F)cn(Cc2ccccc2)c(=O)n1Cc1ccccc1	x	i	x	x	x	x	x	x
CCCc1ccc(-c2ccc(C(=O)Nc3ccc(C(=O)OC)cc3)cc2)nc1	x	i	x	x	x	x	x	x
Cc1nc(NCCCn2ccnc2)c2ccccc2n1	11	i	-0.022	x	0.24	-0.64	x	x
CC(C)(C)C(=O)C1C(c2cccc3ccccc23)C(C#N)(C#N)C2c3ccccc3C=CN12 (centres undefined)	x	i	x	x	x	x	x	x
CCOn1c(=O)c(-c2cc3ccccc3o2)[n+]([O-])c2ccccc21	-21	i	23*	2.4	-0.14	1.2	23	-13
COc1ccccc1NC(=O)CN(Cc1ccco1)C(=O)c1ccc(-n2nc(C)cc2C)cc1	12	i	5.9*	-1.1	0.18	0.36	-17	u
Cc1ccc(NC(=O)COC(=O)CCc2c[nH]c(=O)[nH]2)cc1	-3	i	7.3*	-0.68	-0.033	-0.8	27	-1.3

From PubChem BioAssay
